Sampled rows, rich in hits. Any-hit rate of the full collection: about 5.9%.
Tcruzi prolif: inhibitors of T. cruzi proliferation; actives 5.9% (n = 77,000); inhibition, % at 8.34 µM; AID 624255; T. cruzi beta-gal in NIH3T3, GalScreen luminescence, 90 h;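 active = mean inhibition above about 93%, with at least 55% of replicates each passing it, limit read from the data, passing the limit was not always enough; inconclusive = only one of those two conditions holds; inactive = neither condition holds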
IDH1 R132H inh: blocks human IDH1 R132H reductase activity; actives 0.18% (n = 70,000); diaphorase/resazurin fluorescence, 60 min; O75874; inhibition, % at 10 µM; in the data active = inhibition above about 34%; inconclusive = no clear call, values can overlap the other calls; inactive = below about 11%;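 also: 0% = DMSO and 100% = no enzyme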
KDM4C inh: inhibitors of human demethylase GASC-1 KDM4C; Q9H3R0; GST-KDM4C 2-372, H3K9me3 peptide, LANCE TR-FRET; inhibition, % at 12.5 µM; actives 0.15% (n = 96,000); AID 720574;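 active = mean replicate inhibition above about 25%, with at least 55% of replicates also reaching it, limit read from the data, passing the limit was not always enough; inconclusive = only one of those two conditions met; inactive = neither condition met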
Target sequence (Q9H3R0 2-372 limits assumed): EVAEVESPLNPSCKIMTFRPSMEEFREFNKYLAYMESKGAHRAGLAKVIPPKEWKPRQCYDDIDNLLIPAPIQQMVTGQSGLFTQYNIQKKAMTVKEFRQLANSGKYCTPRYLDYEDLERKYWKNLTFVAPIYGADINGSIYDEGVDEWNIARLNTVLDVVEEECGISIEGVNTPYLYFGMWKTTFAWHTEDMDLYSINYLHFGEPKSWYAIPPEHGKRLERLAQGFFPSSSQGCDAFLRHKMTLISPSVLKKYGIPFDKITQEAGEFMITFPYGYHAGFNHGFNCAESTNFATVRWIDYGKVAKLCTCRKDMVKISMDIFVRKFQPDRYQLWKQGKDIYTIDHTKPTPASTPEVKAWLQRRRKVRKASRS
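Material: GST-tagged GASC-1 (JMJD2C) catalytic fragment, aa 2-372. Input: enzyme final amount 10 nM. Medium: HEPES buffer, pH 7.5, plus ascorbate. Reagent: H3K9me3 peptide substrate, Fe(II), 2-oxoglutarate. Doses: single dose. Times: reaction 30 min RT, detection step 1 h RT. Measured by: LANCE TR-FRET. Evaluation: Fall in 671/618 emission ratio as inhibition.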
Pf Dd2 inh: inhibitors of Plasmodium falciparum Dd2 growth. AID 1159554. P. falciparum Dd2 growth, SYBR Green, 72 h; active compounds read low. activity change, % at 10 µM. actives 2.3% (n = 94,000); in the data active = activity change below about -80%; inconclusive = no clear call, values can overlap the other calls
An asterisk follows results filed as active; ? = inconclusive; / = not tested or not shown; ! = not active in a repeat.

SMILES	Tcruzi prolif	IDH1 R132H inh	KDM4C inh	Pf Dd2 inh
COc1cccc(S(=O)(=O)N(C)C[C@H]2OCc3ccccc3-c3c(n(C)c4ccccc34)C(=O)N([C@@H](C)CO)C[C@@H]2C)c1	34.7	/	-10.7	-83.4*
COCCCN1C(=O)c2oc3ccc(Br)cc3c(=O)c2C1c1cccc([N+](=O)[O-])c1 (configuration not stated)	/	2.4	/	/
C[C@@H]1CCCCO[C@@H](CN(C)Cc2ccc(C(F)(F)F)cc2)[C@H](C)CN([C@H](C)CO)C(=O)c2cc(NC(=O)CCCN(C)C)ccc2O1	77.4	1.3	6.4	-88.9*
O=C(N/N=C/c1cc2ccccc2n1S(=O)(=O)c1ccccc1)c1ccccc1O	/	0.0	/	/
CN(CC(=O)N1CCC(C(N)=O)CC1)S(=O)(=O)c1ccc(F)cc1	/	2.2	/	/
O=S(=O)(NCCOc1ccccc1)c1cccc2cccc(Cl)c12	/	0.1	/	/
O=C(CCCCC(=O)N/N=C/c1cc(O)ccc1O)NO	/	87.5*	/	/
CC(C)NC(=O)N[C@H]1CC[C@H](CCNC(=O)C2CCC2)O[C@H]1CO	/	0.4	26.5*	2.0
CCc1cccc(C)c1NC(=O)CSc1nnc(-c2cccnc2)n1C	/	0.4	/	/
O=C(CSc1nnc(-c2cccc3ccccc23)n1-c1ccccc1)NC1CC1	/	-0.6	/	/
O=C(O)CC(C(=O)Nc1ccc(Cl)cc1)N1CCCC1 (configuration not stated)	/	2.9	/	/
CCCC#Cc1ccc([C@H]2[C@@H](C#N)N(C(=O)C3CCCCC3)[C@H]2CO)cc1	90.8	/	-1.2	-59.3
CCC(=O)N1CC2(C1)CN(Cc1ccc(Cl)cc1)[C@@H](CO)c1[nH]c3cc(OC)ccc3c12	/	/	-1.3	-90.5*
COc1ccc(C#Cc2ccc([C@@H]3[C@H]4CN(S(=O)(=O)c5ccccc5)CCCCN4[C@H]3CO)cc2)cc1	45.6	/	0.1	-59.4
COc1ccccc1C#Cc1ccc([C@@H]2[C@@H](CO)N(C(=O)C3CCCC3)[C@H]2C#N)cc1	/	/	0.9	-88.5*
O=C(NCc1ccco1)c1cnn2c(C(F)F)cc(C3CC3)nc12	/	-0.1	/	/
N#C[C@@H]1[C@@H](c2ccc(C#Cc3ccccc3F)cc2)[C@H](CO)N1C(=O)C1CCCCC1	87.0	/	-7.5	-69.3
COc1ccc(S(=O)(=O)N(C)C[C@H]2OCCCC[C@H](C)Oc3ccc(NC(=O)Nc4ccccc4)cc3C(=O)N([C@@H](C)CO)C[C@H]2C)cc1	48.7	/	-0.2	-83.3*
C[C@H](CO)N1C[C@H](C)[C@H](CN(C)Cc2ccc(Oc3ccccc3)cc2)Oc2ccc(NC(=O)Cc3cn(C)c4ccccc34)cc2CC1=O	35.9	/	-0.6	-82.7*
C[C@H]1CN([C@@H](C)CO)C(=O)c2cc(C#CCc3ccccc3)cnc2O[C@H]1CN(C)Cc1cccc(F)c1	18.2	0.4	0.6	-43.1
O=S(=O)(c1ccc(F)cc1)N1CC[C@@H]2[C@@H](CO)Nc3ccc(C#Cc4cccc(F)c4)cc3[C@@H]21	/	/	-2.9	-10.4
OC[C@@H]1Nc2ccc(C#Cc3cccc(F)c3)cc2[C@@H]2NCC[C@H]12	/	/	2.4	-90.8*
C[C@@H]1CN([C@H](C)CO)C(=O)c2cc(-c3ccc(C#N)cc3)cnc2O[C@H]1CN(C)C(=O)Nc1ccc(C(F)(F)F)cc1	/	/	-5.7	-94.3*
C[C@@H]1CN([C@H](C)CO)C(=O)c2cccc(NC(=O)Nc3cccc4ccccc34)c2O[C@@H]1CN(C)Cc1ccc(C(=O)Nc2ccccc2N)cc1	/	0.1	12.5	-92.5*
CC(C)CC#Cc1ccc2c(c1)O[C@H](CN(C)C(=O)C1CCC1)[C@H](C)CN([C@@H](C)CO)S2(=O)=O	95.0	/	-0.3	-44.5
SMILES	Tcruzi prolif	IDH1 R132H inh	KDM4C inh	Pf Dd2 inh
CC(C)c1ccc2oc(-c3ccc(Cl)c(NC(=O)COc4ccc([N+](=O)[O-])cc4)c3)nc2c1	/	0.2	/	/
COc1ccc(O)c(/C=N/NC(=O)c2cccc(C(=O)NO)c2)c1	/	0.1	/	/
C[C@@H]1CCCCO[C@H](CN(C)C(=O)Nc2ccc(F)cc2)[C@H](C)CN([C@H](C)CO)C(=O)c2cc(NS(=O)(=O)c3cccs3)ccc2O1	78.7	/	-1.0	-86.4*
COCC(=O)N1CCCCN2[C@H](C1)[C@H](c1ccc(C#Cc3ccccc3)cc1)[C@@H]2CO	43.4	/	-0.3	0.3
COc1ccc(CN2CC3(CCN(S(=O)(=O)c4ccc(C)cc4)CC3)c3c([nH]c4cc(OC)ccc34)[C@H]2CO)cc1	/	/	-0.9	-85.7*
COc1ccc2c(c1)C(O)(CC(=O)c1ccc3ccccc3c1)C(=O)N2 (configuration not stated)	/	-0.2	/	/
C[C@@H]1CN([C@H](C)CO)C(=O)c2cccc(NC(=O)c3nc4ccccc4s3)c2O[C@H]1CN(C)C(=O)NC1CCCCC1	-59.6	/	-0.4	-89.5*
C[C@H]1CN([C@@H](C)CO)C(=O)c2c(c3ccccc3n2C)-c2ccccc2CO[C@H]1CN(C)Cc1ccc(-c2ccccc2)cc1	/	/	-1.1	-88.0*
C[C@@H]1CN([C@H](C)CO)C(=O)c2ccccc2-c2ccccc2CO[C@H]1CN(C)S(=O)(=O)c1ccc(F)cc1	-11.4	/	0.8	52.8
Cc1cc(C)cc(NC(=O)CSc2nnc(-c3ccncc3)n2C)c1	/	0.3	/	/
Fc1cccc(-c2ccc(C3[C@@H]4CN(Cc5cccnc5)C[C@H]3N4)cc2)c1 (some centres not stated)	/	/	-0.5	-90.3*!
C[C@@H](NC(=O)C[C@H]1C[C@@H]2c3cc(NS(=O)(=O)c4ccc(F)cc4)ccc3O[C@@H]2[C@H](CO)O1)c1ccccc1	63.7	-0.2	-0.7	-98.9*
COC(=O)c1ccn(COc2ccccc2Cl)n1	/	0.0	/	/
COc1ccc(-c2ccc(C3[C@H]4CNC[C@@H]3N4C(=O)Nc3ccc(C(F)(F)F)cc3)cc2)cc1 (some centres not stated)	/	/	-0.6	-84.1*!
C[C@H]1CN([C@@H](C)CO)C(=O)c2c(c3ccccc3n2C)-c2ccccc2CO[C@H]1CN(C)S(=O)(=O)c1ccccc1	64.8	/	-1.3	-84.2*
